# Data published in PubChem BioAssay.
# Active and inactive are the calls of the source. Unless noted, no stated cut-off is given here; in the data, active means inhibition above about 30%; inactive means the rest.
# Key:
# [1] = Her2 expression decrease, cell viability multiplex – SKBR3 breast tumor cells, AlphaScreen, ATP viability, primary screen (AID 461;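 active means Her2 level under about 52% in both replicate screens, with viability over 70% of control, limit read from the data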;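 on Her2 level: lower value means less Her2 protein in the cells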;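 on viability: percent of carrier control wells set as 100% viability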); settings: SKBR3 Her2 protein level, 18-24 h, measured here: SKBR3 viability, ATP luminescence, at 10 µM
# [2] = molecular target: Receptor tyrosine-protein kinase erbB-2 (Homo sapiens) (UniProt P04626); test: as above; settings: 18-24 h, at 10 µM, stronger effect = lower value
# Receptor tyrosine-protein kinase erbB-2 (Homo sapiens), sequence (P04626 whole entry, looked up): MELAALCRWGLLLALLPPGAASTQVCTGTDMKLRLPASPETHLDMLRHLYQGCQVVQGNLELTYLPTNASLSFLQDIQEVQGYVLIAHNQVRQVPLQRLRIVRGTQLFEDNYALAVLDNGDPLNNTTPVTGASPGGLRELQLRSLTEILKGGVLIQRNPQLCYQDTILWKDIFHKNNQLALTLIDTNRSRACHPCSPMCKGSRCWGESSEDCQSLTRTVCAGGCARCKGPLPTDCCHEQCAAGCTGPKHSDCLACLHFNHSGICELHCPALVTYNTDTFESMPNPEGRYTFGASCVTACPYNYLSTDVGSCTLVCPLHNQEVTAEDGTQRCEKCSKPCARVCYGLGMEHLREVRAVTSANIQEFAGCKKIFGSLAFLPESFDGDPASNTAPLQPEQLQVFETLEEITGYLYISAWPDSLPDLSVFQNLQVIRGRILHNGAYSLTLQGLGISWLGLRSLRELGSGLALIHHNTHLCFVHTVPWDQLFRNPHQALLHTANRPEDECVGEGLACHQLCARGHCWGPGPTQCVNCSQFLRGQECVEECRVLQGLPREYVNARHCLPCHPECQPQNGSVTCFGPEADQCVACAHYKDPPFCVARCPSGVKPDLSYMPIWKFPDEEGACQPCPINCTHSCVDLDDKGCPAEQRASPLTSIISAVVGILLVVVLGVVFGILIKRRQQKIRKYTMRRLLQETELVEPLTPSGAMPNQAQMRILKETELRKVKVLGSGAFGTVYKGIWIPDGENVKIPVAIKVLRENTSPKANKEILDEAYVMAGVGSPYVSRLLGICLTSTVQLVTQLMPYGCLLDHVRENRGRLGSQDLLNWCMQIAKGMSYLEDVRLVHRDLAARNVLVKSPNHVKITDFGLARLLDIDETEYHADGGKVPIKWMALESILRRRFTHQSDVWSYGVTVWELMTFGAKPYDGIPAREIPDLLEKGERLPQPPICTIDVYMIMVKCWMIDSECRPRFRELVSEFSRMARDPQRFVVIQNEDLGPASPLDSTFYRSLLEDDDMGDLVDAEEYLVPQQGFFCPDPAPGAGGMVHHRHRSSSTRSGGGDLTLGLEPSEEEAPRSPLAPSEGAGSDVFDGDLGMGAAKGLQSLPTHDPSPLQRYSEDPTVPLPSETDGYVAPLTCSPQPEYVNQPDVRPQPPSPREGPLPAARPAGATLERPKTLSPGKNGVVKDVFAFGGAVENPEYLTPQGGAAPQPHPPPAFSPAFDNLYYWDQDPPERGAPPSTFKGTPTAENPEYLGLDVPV
# [3] = reduced viability of SK-BR-3 breast cancer cells – cell-based, 24 h, human, pilot screen (AID 572;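 active means viability at or below 10% of carrier control in both of two separate runs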;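 further: compound exposure lasted between 18 and 24 h rather than exactly 24 h; 100% = carrier-treated control wells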); settings: SK-BR-3 viability, CellTiter-Glo luminescence, at 10 µM, stronger effect = lower value
# [4] = HUVEC growth inhibition – cell-based, human, primary screen (AID 575;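 active means viability at or below 30% in both replicate assays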;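 further: 100% = median of untreated cell wells with 0.1% DMSO on each plate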); settings: HUVEC proliferation, CellTiter-Glo luminescence, 72 h; at 10 µM; stronger effect = lower value
# How it was run: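 Material: primary human umbilical vein endothelial cells / Schedule: 72 h exposure, 37 °C, 5% CO2, 30 min RT equilibration / Signal: ATP-based CellTiter-Glo luminescent read / Read-out basis: percent of median DMSO-control luminescence / Control set: 32 DMSO-only cell-control wells (high), 32 MePR drug-control wells (low) per plate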
# [5] = H69AR cell proliferation blockers – human, duplicate replicates, primary screen (AID 580;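 active means viability at or under a set limit in both replicates, limit being median viability minus 3 SD, cut at about 48% in these data, passing the limit was not always enough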;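 further: 100% = mean luminescence of untreated wells and 0% = no signal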); settings: H69AR lung tumor cells viability, ATP luminescence, 72 h; at 10 µM; stronger effect = lower value
# [6] = MRP1 drug-resistance reversers in H69AR cells – cell-based, doxorubicin co-treatment, pilot screen (AID 601;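 active means viability loss from added drug above about 55%, and viability with drug at most 40%, in both replicates, limit read from the data, passing the limit was not always enough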); settings: CellTiter-Glo, 72 h, at 10 µM; for differential viability (reversal): stronger effect = higher value
# [7] = yeast transport mutant growth inhibition pilot in 384-well plates, post-Golgi transport modulator project (AID 636; in the data active means inhibition above about 31%); settings: absorbance 615 nm, about 18 h, stronger effect = higher value
# [8] = growth suppression of yeast trafficking mutant, preliminary HTS, modulators of trafficking downstream of Golgi apparatus project, 1536-format plate, OD 615 nm (AID 637); settings: yeast transport mutant growth, absorbance 615 nm, 18 h; stronger effect = higher value
# [9] = H69AR cells + 2 uM doxorubicin, measured here: viability with 2 uM doxorubicin, stronger effect = lower value
# [10] = H69AR cells, compound alone cytotoxicity
Compound,viability [1] [%],Her2 level [2],viability [3],viability [4],viability [5],differential viability (reversal) ([6]; H69AR cells + 2 uM doxorubicin),"viability [6, 9] [%]","viability [6, 10] [%]",inhibition [7],inhibition [8]
COC(=O)c1[nH]c2cccc(C)c2c1NC(=O)CN1CCCc2ccccc21,77.5,92% (inactive),77.5% (inactive),67.1% (inactive),78.8% (inactive),2.1% (inactive),76.7,78.8,-1.47% (inactive),2.79% (inactive)
c1cn(C23CC4CC(CC(C4)C2)C3)cn1,113,88% (inactive),113% (inactive),104% (inactive),92.3% (inactive),8.21% (inactive),84.1,92.3,-5.6% (inactive),1.94% (inactive)
O=c1oc2ccccc2c2c1ncn2-c1ccccc1,100,96% (inactive),100% (inactive),90.4% (inactive),89.1% (inactive),-8.58% (inactive),97.7,89.1,0.52% (inactive),-2.13% (inactive)
Cc1ccc(OCC(=O)NCCN2CCCC2)cc1,97.5,84.5% (inactive),97.5% (inactive),86% (inactive),95.9% (inactive),9.56% (inactive),86.4,95.9,-6.8% (inactive),2.3% (inactive)
CCSc1nnc(NC(=O)CCNS(=O)(=O)c2cc(Br)cnc2N)s1,79.5,107% (inactive),79.5% (inactive),76.8% (inactive),107% (inactive),1.07% (inactive),106,107,-1.04% (inactive),-0.82% (inactive)
O=C(Cn1cnc2c(cnn2-c2ccc(F)cc2)c1=O)N1CCCc2ccccc21,112,86.5% (inactive),112% (inactive),85.6% (inactive),94.4% (inactive),-7.36% (inactive),102,94.4,-4.67% (inactive),-2.79% (inactive)
CC12CCC(C(=O)N3CCCCC3)(CC1=O)C2(C)C (stereo not given),97.5,102% (inactive),97.5% (inactive),96.3% (inactive),97.8% (inactive),0.59% (inactive),97.2,97.8,-3.08% (inactive),-0.83% (inactive)
CCOC(=O)c1sc2ncn(/N=C/N(C)C)c(=O)c2c1C,98,97.5% (inactive),98% (inactive),114% (inactive),100% (inactive),5.85% (inactive),94.1,100,-6.13% (inactive),4.68% (inactive)
CCOc1cc(C(=O)N(C)c2ccccc2)cc(OCC)c1OCC,108,131% (inactive),108% (inactive),96.4% (inactive),89.2% (inactive),-1.49% (inactive),90.7,89.2,-5.64% (inactive),-11.3% (inactive)
CCc1nnc(NC(=O)c2ccc(COc3ccc(C)cc3)o2)s1,104,93.5% (inactive),104% (inactive),99.5% (inactive),106% (inactive),-4.93% (inactive),111,106,-3.01% (inactive),-3.17% (inactive)
COCCn1c(COc2ccc(Cl)cc2)nnc1SCC(N)=O,85.5,84.5% (inactive),85.5% (inactive),98.8% (inactive),109% (inactive),18.1% (inactive),90.8,109,-5.41% (inactive),2.54% (inactive)
COc1ccc(-c2cc(C(=O)NCCc3ccccc3)no2)cc1OC,102,85.5% (inactive),102% (inactive),92.3% (inactive),89.9% (inactive),3.29% (inactive),86.6,89.9,-4.19% (inactive),-12.7% (inactive)
CN(C(=O)CSc1nc2c(c(=O)[nH]1)CCCC2)C1CCCCC1,95,105% (inactive),95% (inactive),77.1% (inactive),93.3% (inactive),1.09% (inactive),92.2,93.3,-1.97% (inactive),-8.89% (inactive)
CCc1cccc2c(=O)c(C(=O)NCCN3CCOCC3)c[nH]c12,104,113% (inactive),104% (inactive),102% (inactive),108% (inactive),18.2% (inactive),90,108,-5.47% (inactive),1.29% (inactive)
O=S(=O)(Cc1ccccc1)N1CCCCCC1,93,83.5% (inactive),93% (inactive),96.1% (inactive),101% (inactive),2.14% (inactive),98.8,101,-5.81% (inactive),2.3% (inactive)
Cc1ccc(S(=O)(=O)N2CCN(S(C)(=O)=O)C2c2ccccc2)cc1 (stereo not given),82,96% (inactive),82% (inactive),103% (inactive),94.4% (inactive),-12% (inactive),106,94.4,0.13% (inactive),0% (inactive)

Compound,viability [1] [%],Her2 level [2],viability [3],viability [4],viability [5],differential viability (reversal) ([6]; H69AR cells + 2 uM doxorubicin),"viability [6, 9] [%]","viability [6, 10] [%]",inhibition [7],inhibition [8]
Nn1c(SCC(=O)Nc2ccc3c(c2)OCCO3)nnc1C(F)(F)F,88.5,78.5% (inactive),88.5% (inactive),88.3% (inactive),80.9% (inactive),-7.85% (inactive),88.8,80.9,-2.5% (inactive),1.27% (inactive)
O=C(CCSc1nccn1Cc1ccccc1)N1CCOCC1,107,111% (inactive),107% (inactive),103% (inactive),97% (inactive),11.1% (inactive),86,97,-6.13% (inactive),-0.65% (inactive)
COc1ccc(CC(NC(C)=O)C(=O)NC2CCN(C(=O)Nc3ccc(C#N)cc3)CC2)cc1OC (stereo not given),93,91.5% (inactive),93% (inactive),117% (inactive),94.2% (inactive),-3.13% (inactive),97.3,94.2,-4.13% (inactive),2.79% (inactive)
COc1ccccc1OCC(=O)Nc1cccc(-c2nc3ccccc3o2)c1,104,78.5% (inactive),104% (inactive),52.8% (inactive),65.1% (inactive),-14.2% (inactive),79.3,65.1,-0.13% (inactive),23% (inactive)
Cc1ccc(-c2nn3c(=O)c(C)nnc3s2)cc1,112,112% (inactive),112% (inactive),112% (inactive),104% (inactive),12.8% (inactive),90.9,104,-2.97% (inactive),-5% (inactive)
N#Cc1cc2sc3nnc(-c4ccncc4)n3c2cc1C#N,112,35.5% (active),112% (inactive),37.8% (inactive),32.3% (active),-18.2% (inactive),50.5,32.3,-1.71% (inactive),7.94% (inactive)
Cc1cc(C)c2c(n1)nn1c(N3CCOCC3)cc(C)nc21,90,87.5% (inactive),90% (inactive),110% (inactive),87.1% (inactive),-6.34% (inactive),93.4,87.1,-4.86% (inactive),0.79% (inactive)
CCS(=O)(=O)N1CCCC(C(=O)NCc2ccccc2Cl)C1 (stereo not given),90,110% (inactive),90% (inactive),99.1% (inactive),94.7% (inactive),5.79% (inactive),88.9,94.7,-7.6% (inactive),-3.61% (inactive)
CCn1c(C)c(CCC(=O)O)c(=O)n2nc(-c3ccccc3OC)cc12,91,104% (inactive),91% (inactive),100% (inactive),87.4% (inactive),-1.22% (inactive),88.6,87.4,-0.14% (inactive),23.6% (inactive)
COc1ccccc1N1CCN(C(=O)C2CCCO2)CC1 (stereo not given),98.5,92.5% (inactive),98.5% (inactive),90% (inactive),97.5% (inactive),-0.265% (inactive),97.8,97.5,-1.69% (inactive),1.8% (inactive)
O=c1c2c3nc4ccccc4nc3n(CC3CCCO3)c2ncn1CCc1ccccc1 (stereo not given),97,83.5% (inactive),97% (inactive),76.2% (inactive),70.4% (inactive),38.6% (inactive),31.8,70.4,-6.93% (inactive),-2.62% (inactive)
Cc1ccc(NC(=O)C2CCCN2C(=O)Oc2ccccc2)cc1 (stereo not given),90.5,94.5% (inactive),90.5% (inactive),107% (inactive),91.5% (inactive),-0.415% (inactive),91.9,91.5,-6.4% (inactive),-1.64% (inactive)
COc1ccc(C(=O)CSc2nnc(C3CCCCC3)n2N)c(OC)c1,91.5,105% (inactive),91.5% (inactive),119% (inactive),83.3% (inactive),2% (inactive),81.3,83.3,-4% (inactive),-6.23% (inactive)
CSc1nc(=NC(C)=O)ss1,122,88.5% (inactive),122% (inactive),84.7% (inactive),71.8% (inactive),-20% (inactive),91.8,71.8,-6.8% (inactive),-10% (inactive)
COc1ccc(NC(=O)Cn2nnc(-c3ccccc3N)n2)cc1OC,106,108% (inactive),106% (inactive),94.4% (inactive),97.8% (inactive),4.44% (inactive),93.3,97.8,-5.07% (inactive),10% (inactive)
O=C(Cn1nnc(-c2ccc(S(=O)(=O)N3CCCC3)cc2)n1)NCC1CCCO1 (stereo not given),86,99% (inactive),86% (inactive),89% (inactive),101% (inactive),2.39% (inactive),98.7,101,-3.78% (inactive),2.95% (inactive)
